For data set [1], the target named is Metallo-beta-lactamase type 2 (Bacteria) (UniProt C7C422). As to the kind of experiment: (§1) Inhibition of bacterial metallo-beta-lactamase NDM-1 preincubated for 5 mins followed by imipenem addition by spectrophotometer analysis. An outline of the steps: (§2)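 Purified NDM-1 (10 nM) in 50 mM HEPES pH 7.2 with 100 μM ZnCl2, 2.5% DMSO and 400 μg ml−1 BSA, preincubated with inhibitor (twelve concentrations, 0–800 μM) at 25 °C for 5 min. Reaction started with 100 μM imipenem and absorbance read at 300 nm. Triplicates; IC50 from initial velocities by log[inhibitor] vs. response fit.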
Metallo-beta-lactamase type 2 (Bacteria), sequence (C7C422 whole entry): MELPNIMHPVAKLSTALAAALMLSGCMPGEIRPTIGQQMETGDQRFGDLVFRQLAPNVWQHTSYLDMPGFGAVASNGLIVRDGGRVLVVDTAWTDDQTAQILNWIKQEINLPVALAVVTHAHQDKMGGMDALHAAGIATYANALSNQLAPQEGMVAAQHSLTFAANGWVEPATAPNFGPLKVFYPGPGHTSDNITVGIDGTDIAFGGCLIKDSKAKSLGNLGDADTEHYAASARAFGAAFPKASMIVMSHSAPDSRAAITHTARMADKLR

Data set [2] concerns HepG2. Nature of the data set: Cytotoxicity against human HepG2 cells incubated for 24 hrs by resorufin based fluorescence assay. In kind it is toxicity, cell-based. The conditions noted are these: hepg2, 24 h. A digest of the protocol: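 HepG2 cells grown in DMEM with 10% FBS and 1% penicillin–streptomycin at 37 °C, 5% CO2, seeded for exponential growth. Two-fold serial dilutions of compound added at 0.3% v/v final DMSO for 24 h. PrestoBlue viability read as resorufin fluorescence (544/590 nm). Controls were untreated, DMSO-only and 1% SDS. EC50 from three independent experiments.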

Data set [3] concerns the target Metallo-beta-lactamase type 2 (Bacteria, UniProt C7C422). The data set is described as §1. An outline of the steps: as §2
Data set [4] deals with Bacteria. Nature of the data set: Inhibition of bacterial metallo-beta-lactamase VIM-2 preincubated for 5 mins followed by nitrocefin addition by spectrophotometer analysis. A digest of the protocol: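 Purified VIM-2 (0.1 nM) in 50 mM HEPES pH 7.2 with 100 μM ZnCl2, 2.5% DMSO and 400 μg ml−1 BSA, preincubated with inhibitor (twelve concentrations, 0–800 μM) at 25 °C for 5 min. Reaction started with 100 μM nitrocefin and absorbance read at 482 nm. Triplicates; IC50 from initial velocities by log[inhibitor] vs. response fit.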

Experimental findings from ChEMBL document CHEMBL5329219, “α-Aminophosphonate inhibitors of metallo-β-lactamases NDM-1 and VIM-2” (RSC Med Chem, 2023) are described below.

Active and inactive are the calls of the source. No cut-off for these calls is given here.

Metallo-beta-lactamase type 2, sequence (C7C422 whole entry): as above

On to `O=C(NC(C1CCCCN1)P(=O)(O)O)c1scc2c1CCCC2` (stereo in doubt; form 2), for which the inhibition result in data set [1] was “inactive”.
Take `Cl.O=C(NC(C1CCCCN1)P(=O)(O)O)c1cccs1` (stereo not drawn): in data set [2], the Activity entry was “Non-Toxic”.
Broadly, the IC50 is the concentration that inhibits the measured activity by half. Low values mean greater potency in that assay, high ones weaker potency in that assay. On to `Cl.O=C(NC(C1CCCCN1)P(=O)(O)O)c1csc2c1CCCC2` (stereo not drawn), for which the inhibition entry in data set [1] is “inactive”. The compound further had an IC50 in data set [3] of 76 µM. Besides, the Activity result in data set [2] is on record as “Non-Toxic”.
For the compound `O=C(NC(C1CCCCN1)P(=O)(O)O)c1csc2ccccc12` (stereo in doubt; form 2), the inhibition entry in data set [1] was “inactive”.
On the same count and under the same terms, with `O=C(NC(C1CCCCN1)P(=O)(O)O)c1cc2c(s1)CCCC2` (stereo in doubt; form 2) the entry was “inactive”.
In the case of `Cc1[nH]c(=S)sc1CC(=O)NC(C1CCCCN1)P(=O)(O)O` (stereo in doubt; form 2), the inhibition entry in data set [1] and in data set [4] was “inactive” throughout.
As for `Cl.O=C(NC(C1CCCCN1)P(=O)(O)O)c1ccsc1` (stereo not drawn), the Activity result in data set [2] is recorded as “Non-Toxic”.
Still for that read-out and setting: with `Cl.O=C(NC(C1CCCCN1)P(=O)(O)O)c1csc2ccccc12` (stereo in doubt; form 1) the entry was “Non-Toxic”.
As for `Cc1[nH]c(=S)sc1CC(=O)NC(C1CCCCN1)P(=O)(O)O` (stereo in doubt; form 1), the inhibition entry in data set [1] was “inactive”.
Still for that read-out and setting: the value for `O=C(NC(C1CCCCN1)P(=O)(O)O)c1cc2c(s1)CCCC2` (stereo in doubt; form 1) was “inactive”; that for `O=C(NC(C1CCCCN1)P(=O)(O)O)c1csc2ccccc12` (stereo in doubt; form 1) was “inactive”.
Turning to `Cl.O=C(Cc1cccs1)NC(C1CCCCN1)P(=O)(O)O` (stereo not drawn), the inhibition result in data set [4] was “inactive”. In data set [2], the Activity result is given as “Non-Toxic”.
Regarding `Cl.O=C(NC(C1CCCCN1)P(=O)(O)O)c1scc2c1CCCC2` (stereo in doubt; form 1), in data set [2], the Activity entry is listed as “Non-Toxic”.
Turning to `O=C(NC(C1CCCCN1)P(=O)(O)O)c1scc2c1CCCC2` (stereo in doubt; form 1), in data set [1], the inhibition result was “inactive”.
`Cc1[nH]c(=S)sc1CC(=O)NC(C1CCCCN1)P(=O)(O)O.Cl` (stereo in doubt; form 1): in data set [2], the Activity result is “Non-Toxic”.
As for `Cl.O=C(Cc1csc2ccccc12)NC(C1CCCCN1)P(=O)(O)O` (stereo not drawn), the inhibition entry in data set [4] was “inactive”. Moreover, the Activity result in data set [2] is given as “Non-Toxic”.
Turning to `Cl.O=C(Cc1cc2ccccc2s1)NC(C1CCCCN1)P(=O)(O)O` (stereo not drawn), in data set [1], the inhibition entry is “inactive”. In data set [3], this compound had an IC50 of 22.4 µM. Moreover, in data set [2], the Activity result is given as “Non-Toxic”.
`Cl.O=C(NC(C1CCCCN1)P(=O)(O)O)c1cc2ccccc2s1` (stereo not drawn): in data set [2], the Activity result is given as “Non-Toxic”.
In the case of `Cl.O=C(Cc1ccsc1)NC(C1CCCCN1)P(=O)(O)O` (stereo not drawn), the inhibition entry in data set [4] is “inactive”. For the same compound, in data set [2], the Activity result is on record as “Non-Toxic”.
For `Cl.O=C(NC(C1CCCCN1)P(=O)(O)O)c1cc2c(s1)CCCC2` (stereo in doubt; form 1), the Activity result in data set [2] was “Non-Toxic”.
